# Results gathered from unrelated publications.
# Each line is one published result; the experiments were not run side by side.
# Target: Cytoplasmic tyrosine-protein kinase BMX (BMX, Homo sapiens, UniProt P51813)
# One construct used (P51813 1-675): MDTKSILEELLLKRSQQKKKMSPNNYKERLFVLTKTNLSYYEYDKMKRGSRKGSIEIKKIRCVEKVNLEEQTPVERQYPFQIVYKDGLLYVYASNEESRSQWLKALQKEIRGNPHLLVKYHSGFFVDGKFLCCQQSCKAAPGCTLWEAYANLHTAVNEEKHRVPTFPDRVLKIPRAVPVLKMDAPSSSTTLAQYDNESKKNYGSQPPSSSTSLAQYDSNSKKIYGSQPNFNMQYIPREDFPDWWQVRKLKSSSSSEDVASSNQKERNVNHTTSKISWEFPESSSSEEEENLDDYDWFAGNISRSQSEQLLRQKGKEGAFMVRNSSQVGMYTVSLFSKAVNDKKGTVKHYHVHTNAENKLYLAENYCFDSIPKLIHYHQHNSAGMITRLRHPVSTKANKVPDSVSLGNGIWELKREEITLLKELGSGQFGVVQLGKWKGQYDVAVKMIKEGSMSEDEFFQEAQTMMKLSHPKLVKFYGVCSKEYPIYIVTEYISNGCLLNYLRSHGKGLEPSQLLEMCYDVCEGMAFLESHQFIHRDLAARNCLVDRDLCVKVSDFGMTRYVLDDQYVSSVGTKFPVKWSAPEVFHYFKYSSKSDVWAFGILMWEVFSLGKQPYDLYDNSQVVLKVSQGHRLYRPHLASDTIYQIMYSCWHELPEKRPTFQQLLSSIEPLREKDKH
Structure (SMILES),read-out,mode,method,tested at,measurement,value
Nc1ncc(-c2nc(N3CCOCC3)nc(N3CCOCC3)n2)c(C(F)F)n1,binding,,competition with immobilised ligand,10 µM,remaining binding,86%
CCn1cnc2c(Nc3cccc(Cl)c3)nc(N[C@H]3CCCC[C@H]3N)nc21,enzyme activity,inhibitor,,0.5 µM,remaining activity,90.7%
Cc1nn(C)cc1-c1nc2c(N3CCN(Cc4ccc(Cl)cc4)CC3)c(Cl)cnc2[nH]1,binding,,competition with immobilised ligand,1 µM,remaining binding,100%
Cn1cc(-c2cc(F)cc(N3CCn4c(cc5c4CCCC5)C3=O)c2CO)cc(Nc2ccc(N3CCN(C4COC4)CC3)cn2)c1=O,enzyme activity,inhibitor,,0.1 µM,inhibition,37%
Cn1cncc1[C@@](O)(COc1ccc(C#N)cc1-c1ccc(OC(F)(F)F)cc1)c1ccc(C#N)cc1,cell-free assay,,competition with immobilised ligand,1 µM,remaining binding,64%
C#Cc1n[nH]c2c(-c3cn([C@@H](C)c4ccccc4)c(=O)[nH]c3=O)cc(F)cc12,enzyme activity,inhibitor,,0.1 µM,inhibition,-7.4%
Cn1cc(-c2cccc(N3CCc4c(sc5c4CC(C)(C)C5)C3=O)c2CO)cc(Nc2ccncn2)c1=O,enzyme activity,inhibitor,,1 µM,inhibition,49%
O=c1[nH]c2ccccc2n1C1CCN(Cc2ccc(-c3[nH]c4cc5ncnc5cc4nc3-c3ccccc3)cc2)CC1,cell-free assay,,,0.5 µM,remaining signal,108%
C#Cc1n[nH]c2c(-c3cn([C@@H](C)c4ccccn4)c(=O)[nH]c3=O)cc(F)cc12,enzyme activity,inhibitor,,0.1 µM,inhibition,-1.6%
COc1ncccc1-c1cnn2ccc(N3CCN(C(=O)OC(C)C)CC3)nc12,binding,,competition with immobilised ligand,1 µM,remaining binding,91%
N#CC1(c2ccccn2)CCN(Cc2cc(C(=O)O)c(=O)n3ccccc23)CC1,cell-free assay,,competition with immobilised ligand,1 µM,remaining binding,88%
